By mortality is commonly meant the share of the test organisms that died.

What all share (type): functional
Test [1] deals with Tetranychus cinnabarinus. Nature of the test: Acaricidal activity against eggs of Tetranychus cinnabarinus (carmine spider mite) in sieva bean leaves assessed as mortality at 25 +/-1 degC treated for 3 secs measured after 4 days.
The test system of test [2] is Tetranychus cinnabarinus. Nature of the test: Acaricidal activity against eggs of Tetranychus cinnabarinus (carmine spider mite) in sieva bean leaves assessed as mortality at 5 mg/kg at 25 +/-1 degC treated for 3 secs measured after 4 days. As to conditions: 96 h.
Test [3] concerns Tetranychus cinnabarinus. Nature of the test: Acaricidal activity against larvae of Tetranychus cinnabarinus (carmine spider mite) in sieva bean leaves assessed as mortality at 10 mg/kg at 25 +/-1 degC treated for 3 secs measured after 4 days. As to conditions: 96 h.
The test system of test [4] is Tetranychus cinnabarinus. Nature of the test: Acaricidal activity against eggs of Tetranychus cinnabarinus (carmine spider mite) in sieva bean leaves assessed as mortality at 0.1 mg/kg at 25 +/-1 degC treated for 3 secs measured after 4 days. As to conditions: 96 h.
In test [5] the test system is Tetranychus cinnabarinus. Nature of the test: Ratio of mortality against eggs of Tetranychus cinnabarinus (carmine spider mite) to mortality against larvae of carmine spider mite.
The test system of test [6] is Tetranychus cinnabarinus. Nature of the test: Acaricidal activity against eggs of Tetranychus cinnabarinus (carmine spider mite) in sieva bean leaves assessed as mortality at 2.5 mg/kg at 25 +/-1 degC treated for 3 secs measured after 4 days. As to conditions: 96 h.
The next test deals with Helicoverpa armigera. Nature of the test: Stomach toxicity against third-instar larval stage of Helicoverpa armigerain compound-pretreated corn leaves assessed as mortality at 600 mg/kg at 25 +/-1 degC after 4 days by leaf-dip method. An outline of the steps: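 Leaf-dip assay on cotton bollworm. Corn leaves were dipped in test solution and air-dried. The treated pieces were placed individually into 24-hole boxes. Run at 25 ± 1 °C.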

The subject of test [7] is Tetranychus cinnabarinus. Nature of the test: Acaricidal activity against eggs of Tetranychus cinnabarinus (carmine spider mite) in sieva bean leaves assessed as mortality at 0.05 mg/kg at 25 +/-1 degC treated for 3 secs measured after 4 days. As to conditions: 96 h.
Test [8] has as its system Tetranychus cinnabarinus. Nature of the test: Acaricidal activity against eggs of Tetranychus cinnabarinus (carmine spider mite) in sieva bean leaves assessed as mortality at 1 mg/kg at 25 +/-1 degC treated for 3 secs measured after 4 days. As to conditions: 96 h.
Test [9] concerns Mythimna separata. Nature of the test: Stomach toxicity against fourth-instar larval stage of Mythimna separata (Oriental armyworm) in compound-pretreated corn leaves assessed as mortality at 600 mg/kg at 25 +/-1 degC after 4 days. Summed up:
(§1)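 Foliar application to oriental armyworm. Single corn leaves were laid on moistened filter paper in Petri dishes. Bioassays were run at 25 ± 1 °C.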

The test system of test [10] is Tetranychus cinnabarinus. Nature of the test: Acaricidal activity against eggs of Tetranychus cinnabarinus (carmine spider mite) in sieva bean leaves assessed as mortality at 0.25 mg/kg at 25 +/-1 degC treated for 3 secs measured after 4 days. As to conditions: 96 h.
Test [11] deals with Tetranychus cinnabarinus. Nature of the test: Acaricidal activity against eggs of Tetranychus cinnabarinus (carmine spider mite) in sieva bean leaves assessed as mortality at 0.5 mg/kg at 25 +/-1 degC treated for 3 secs measured after 4 days. As to conditions: 96 h.
Test [12] has as its system Tetranychus cinnabarinus. Nature of the test: Acaricidal activity against larvae of Tetranychus cinnabarinus (carmine spider mite) in sieva bean leaves assessed as mortality at 2.5 mg/kg at 25 +/-1 degC treated for 3 secs measured after 4 days. As to conditions: 96 h.
Test [13] has as its system Tetranychus cinnabarinus. Nature of the test: Acaricidal activity against larvae of Tetranychus cinnabarinus (carmine spider mite) in sieva bean leaves assessed as mortality at 5 mg/kg at 25 +/-1 degC treated for 3 secs measured after 4 days. As to conditions: 96 h.
Another test concerns Ostrinia nubilalis. Nature of the test: Stomach toxicity against third-instar larval stage of Ostrinia nubilalis (European corn borer) in corn leaves assessed as mortality at 600 mg/kg at 25 +/-1 degC treated for 3-5 secs before larval infestation after 4 days by leaf-dip method. As to conditions: 96 h. Summed up: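 Corn leaf disks (about 5 cm) were dipped for 3–5 s and air-dried. Each disk was placed in a 7 cm glass vessel with 10 third-instar corn borer larvae. Percentage mortality was scored 4 days after treatment. Controls were acetone-treated leaves. Run at 25 ± 1 °C.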

Test [14] has as its system Tetranychus cinnabarinus. Nature of the test: Toxicity ratio of spiromesifen LC50 to compound LC50 for eggs of Tetranychus cinnabarinus (carmine spider mite) treated for 3 secs measured after 4 days.
The test system of the next test is Plutella xylostella. Nature of the test: Stomach toxicity against third-instar larval stage of Plutella xylostella (diamondback moth) in cabbage leaves assessed as mortality at 200 mg/kg at 25 +/-1 degC treated for 3 secs before larval infestation after 4 days by leaf-dip method. As to conditions: 96 h. Summed up: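 Cabbage leaf disks (6 cm × 2 cm) were dipped in test solution for 3 s and air-dried. Each disk was placed in a glass tube and given seven third-instar diamondback moth larvae. Percentage mortality was scored after 4 days. Controls were water and dimethylformamide. Each treatment was done three times at 25 ± 1 °C.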

The test system of test [15] is Mythimna separata. Nature of the test: Stomach toxicity against fourth-instar larval stage of Mythimna separata (Oriental armyworm) in compound-pretreated corn leaves assessed as mortality at 100 mg/kg at 25 +/-1 degC after 4 days. An outline of the steps:
as §1

The subject of test [16] is Mythimna separata. Nature of the test: Stomach toxicity against fourth-instar larval stage of Mythimna separata (Oriental armyworm) in compound-pretreated corn leaves assessed as mortality at 50 mg/kg at 25 +/-1 degC after 4 days. Summed up: as §1
Test [17] concerns Tetranychus cinnabarinus. Nature of the test: Acaricidal activity against larvae of Tetranychus cinnabarinus (carmine spider mite) in sieva bean leaves assessed as mortality at 0.5 mg/kg at 25 +/-1 degC treated for 3 secs measured after 4 days. As to conditions: 96 h.
Test [18] deals with Tetranychus cinnabarinus. Nature of the test: Acaricidal activity against larvae of Tetranychus cinnabarinus (carmine spider mite) in sieva bean leaves assessed as mortality at 1 mg/kg at 25 +/-1 degC treated for 3 secs measured after 4 days. As to conditions: 96 h.

As to `Cc1cc(C)c(C2=C(OC(=O)C(=O)N(C(C)C)C(C)C)C3(CCCC3)OC2=O)c(C)c1`, the LC50 with Tetranychus cinnabarinus [1] is 0.1147 mg/kg. The mortality at 5 mg/kg with Tetranychus cinnabarinus [2] was 100%; in the test on Tetranychus cinnabarinus [13], 80%. In the test on Tetranychus cinnabarinus [3], the mortality at 10 mg/kg amounted to 100%. Further, the mortality at 0.1 mg/kg in the test with Tetranychus cinnabarinus [4] turned out to be 40%. For the same compound, the Ratio in the test on Tetranychus cinnabarinus [5] was 25. Moreover, the mortality at 2.5 mg/kg worked out at 100% with Tetranychus cinnabarinus [6] and 40% in the test with Tetranychus cinnabarinus [12]. For the same compound, the mortality at 600 mg/kg came out at 40% with Helicoverpa armigera, 50% with Mythimna separata [9] and 80% with Ostrinia nubilalis. Further, the mortality at 0.05 mg/kg in the test with Tetranychus cinnabarinus [7] was 10%. The mortality at 1 mg/kg in the test on Tetranychus cinnabarinus [8] turned out to be 100%. Also, in the test on Tetranychus cinnabarinus [10], the mortality at 0.25 mg/kg worked out at 80%. Moreover, the mortality at 0.5 mg/kg in the test with Tetranychus cinnabarinus [11] turned out to be 100%. For the same compound, the RatioLC50 in the test on Tetranychus cinnabarinus [14] is 1.4.

In the case of `Cc1cc(C)c(C2=C(OC(=O)C(=O)N3CCCCC3)C3(CCCC3)OC2=O)c(C)c1`, the LC50 in the test on Tetranychus cinnabarinus [1] came out at 0.0675 mg/kg. In addition, the mortality at 5 mg/kg was determined as 100% in the test on Tetranychus cinnabarinus [2] and 90% in the test on Tetranychus cinnabarinus [13]. In the test with Tetranychus cinnabarinus [3], the mortality at 10 mg/kg turned out to be 100%. Moreover, the mortality at 0.1 mg/kg in the test with Tetranychus cinnabarinus [4] worked out at 60%. Moreover, the Ratio with Tetranychus cinnabarinus [5] is reported as 25. Besides, the mortality at 2.5 mg/kg with Tetranychus cinnabarinus [6] was 100%; with Tetranychus cinnabarinus [12], 70%. For the same compound, the mortality at 600 mg/kg in the test with Helicoverpa armigera stood at 30%; in the test with Mythimna separata [9] it was 40%; in the test on Ostrinia nubilalis, 40%. In the test on Tetranychus cinnabarinus [7], the mortality at 0.05 mg/kg is 30%. For the same compound, in the test with Tetranychus cinnabarinus [8], the mortality at 1 mg/kg came out at 100%. In the test on Tetranychus cinnabarinus [10], the mortality at 0.25 mg/kg is 100%. For the same compound, in the test with Tetranychus cinnabarinus [11], the mortality at 0.5 mg/kg is 100%. In addition, in the test on Tetranychus cinnabarinus [14], the RatioLC50 is recorded as 2.3.

As for `Cc1cc(C)c(C2=C(OC(=O)CC(C)(C)C)C3(CCCC3)OC2=O)c(C)c1` [SPIROMESIFEN], the LC50 in the test with Tetranychus cinnabarinus [1] was 0.1567 mg/kg. The mortality at 5 mg/kg in the test with Tetranychus cinnabarinus [2] and in the test with Tetranychus cinnabarinus [13] was 100% each time. In addition, in the test on Plutella xylostella, the mortality at 200 mg/kg was 70%. For the same compound, in the test on Tetranychus cinnabarinus [3], the mortality at 10 mg/kg worked out at 100%. In the test with Tetranychus cinnabarinus [4], the mortality at 0.1 mg/kg is 20%. In addition, the mortality at 2.5 mg/kg with Tetranychus cinnabarinus [6] and in the test with Tetranychus cinnabarinus [12] was 100% throughout. The mortality at 600 mg/kg worked out at 50% in the test on Helicoverpa armigera and 60% with Ostrinia nubilalis. Moreover, the mortality at 100 mg/kg with Mythimna separata [15] amounted to 100%. In the test on Tetranychus cinnabarinus [7], the mortality at 0.05 mg/kg came out at 0%. Moreover, the mortality at 1 mg/kg in the test with Tetranychus cinnabarinus [8] and in the test with Tetranychus cinnabarinus [18] was 90% throughout. Moreover, in the test with Tetranychus cinnabarinus [10], the mortality at 0.25 mg/kg was 60%. Moreover, the mortality at 50 mg/kg in the test on Mythimna separata [16] was 60%. The mortality at 0.5 mg/kg in the test with Tetranychus cinnabarinus [17] and in the test on Tetranychus cinnabarinus [11] was 90% each time. For the same compound, the RatioLC50 in the test on Tetranychus cinnabarinus [14] stood at 1.

Source of the values: ChEMBL document CHEMBL3045256, “Design, synthesis, structure, and acaricidal/insecticidal activity of novel spirocyclic tetronic acid derivatives containing an oxalyl moiety” (2011).
